Measurements: paper PMC3525873 (British Journal of Pharmacology, 2012)

What was measured:
Format in all cases: cell-based
[1] = target: STIM1/Orai1-mediated SOCE (Rattus norvegicus, UniProt Q5M848); assay: Fura-2 Ca2+ re-addition, thapsigargin-depleted native RBL-2H3 cells
Summary of the method: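 Native RBL-2H3 cells were loaded with 2 μM Fura-2-AM for 45 min and perfused in Ca2+-free extracellular solution at room temperature. Stores depleted with 1 μM thapsigargin for 5 min. Test compound present ≥5 min before and throughout. Ca2+ entry evoked by 2 mM Ca2+ re-addition; 340/380 nm ratio read (510 nm emission). Inhibition expressed as % of control peak entry. IC50 by 4-parameter logistic fit; 3–5 experiments, 29–80 cells.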

TRPC3 [2] = target: T1, TRPC3 (Homo sapiens, UniProt Q13507); assay: Patch-clamp of TRPC3 currents in HEK293 cells transiently expressing TRPC3
T1 sequence (Q13507 74-921 limits assumed): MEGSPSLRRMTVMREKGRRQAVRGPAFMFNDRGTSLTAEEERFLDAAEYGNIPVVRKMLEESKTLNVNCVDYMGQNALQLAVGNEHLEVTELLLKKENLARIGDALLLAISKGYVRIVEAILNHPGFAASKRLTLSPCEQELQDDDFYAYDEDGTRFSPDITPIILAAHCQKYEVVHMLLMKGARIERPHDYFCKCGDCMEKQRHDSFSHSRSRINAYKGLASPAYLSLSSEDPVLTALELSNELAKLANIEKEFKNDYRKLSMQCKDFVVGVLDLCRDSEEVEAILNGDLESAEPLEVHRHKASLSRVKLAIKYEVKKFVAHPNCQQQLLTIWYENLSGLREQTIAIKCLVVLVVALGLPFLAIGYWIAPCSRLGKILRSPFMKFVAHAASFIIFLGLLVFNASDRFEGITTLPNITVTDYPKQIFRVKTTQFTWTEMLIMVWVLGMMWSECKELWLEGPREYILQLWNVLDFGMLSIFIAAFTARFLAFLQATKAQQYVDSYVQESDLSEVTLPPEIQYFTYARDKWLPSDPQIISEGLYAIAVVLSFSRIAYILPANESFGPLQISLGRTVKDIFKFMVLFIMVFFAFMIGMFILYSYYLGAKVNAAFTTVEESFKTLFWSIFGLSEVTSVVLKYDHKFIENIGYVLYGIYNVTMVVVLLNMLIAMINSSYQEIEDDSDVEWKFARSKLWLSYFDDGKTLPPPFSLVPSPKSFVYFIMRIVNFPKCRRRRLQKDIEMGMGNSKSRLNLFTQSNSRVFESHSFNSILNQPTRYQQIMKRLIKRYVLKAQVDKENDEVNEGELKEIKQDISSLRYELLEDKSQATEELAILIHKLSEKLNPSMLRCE

[3] = target: CRAC currents in native RBL-2H3 cells (Rattus norvegicus, UniProt Q5M848); assay: Patch-clamp of CRAC currents in native RBL-2H3 cells
Summary of the method: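 Whole-cell recording of native RBL-2H3 cells at room temperature. Stores depleted passively by 20 mM EGTA in the Cs-methanesulphonate pipette solution (pH 7.2). Bath contained 20 mM CaCl2 (pH 7.4). Ramps from −90 to +90 mV over 1 s, holding +30 mV. Test compound at 3 μM, pre-incubated or applied acutely. Net current (minus basal) read at −85 mV 300 s after break-in; n ≥ 6 cells.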

RBL-2H3 cells = assay: Degranulation assay; conditions: ionomycin 0.4 μM
Summary of the method: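 RBL-2H3 cells grown to confluency, washed in RBL-2H3 buffer with 2 mM CaCl2, all incubations at 37°C. Test compound (3 or 10 μM) for 15 min, then ionomycin 0.4 μM final for 30 min. Stopped with 0.4 M glycine (pH 10.7), A405 read. Untreated and 2% triton-lysed cells served as basal/maximal references. n = 3 passages.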

TRPC3 [4] = target: T1, TRPC3; conditions: TRPC3 ROCE vs RBL-2H3 SOCE

Chain of STIM1/Orai1-mediated SOCE (Q5M848 whole entry, the tested form may be a part): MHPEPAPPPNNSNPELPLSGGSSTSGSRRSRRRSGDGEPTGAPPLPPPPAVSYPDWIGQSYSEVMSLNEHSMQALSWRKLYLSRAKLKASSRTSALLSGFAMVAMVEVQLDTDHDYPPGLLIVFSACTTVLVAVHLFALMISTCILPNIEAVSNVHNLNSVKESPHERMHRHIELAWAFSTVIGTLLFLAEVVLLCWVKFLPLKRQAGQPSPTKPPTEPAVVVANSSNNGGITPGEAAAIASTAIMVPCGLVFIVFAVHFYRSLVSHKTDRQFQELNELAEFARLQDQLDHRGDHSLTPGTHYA
Chain of CRAC currents in native RBL-2H3 cells (Q5M848 whole entry): as the sequence (Q5M848 whole entry, the tested form may be a part) above

Structure (SMILES) | Higher potency in SOCE model than in TRPC3-ROCE model, orders of magnitude ([1]; RBL-2H3 SOCE vs TRPC3 ROCE) | Higher potency in SOCE model than in TRPC3-ROCE model ([1]; ratio of IC50 values, RBL-2H3 SOCE vs TRPC3 ROCE) | TRPC3 currents remaining (TRPC3 [2]; 3 μM, percent of control) | Effect on CRAC Ca2+ entry-mediating conductance ([3]; 3 μM pre-incubation) | Effect on ionomycin-initiated degranulation (RBL-2H3 cells; 3 μM) | Effect on ionomycin-initiated degranulation (RBL-2H3 cells; 10 μM) | Selectivity for TRPC3-ROCE as compared with the SOCE model, orders of magnitude (TRPC3 [4]) | Selectivity for TRPC3-ROCE as compared with the SOCE model (TRPC3 [4]; ratio of IC50 values) | Reduction of Ca2+ entry (Orai-mediated) ([1]; 3 μM) | Effect on TRPC3 Ca2+ entry-mediating conductance (TRPC3 [2]; 3 μM pre-incubation, carbachol) | Effect on OAG-induced TRPC3 membrane currents (TRPC3 [2]; 3 μM, OAG 100 μM) | inhibition at 3 µM ([3]; RBL-2H3, read-out: Inhibition of CRAC currents)
O=C(Nc1ccc(-n2nc(C(F)(F)F)cc2C(F)(F)F)cc1)c1ccncc1F [Pyr6, N-(4-(3,5-bis(trifluoromethyl)-1H-pyrazole-1-yl)phenyl)-3-fluoroisonicotinamide] | 1.58 OM | 37 fold | 52% | completely inhibiting CRAC currents | substantially reduced degranulation | suppressed responses down to basal levels | – | – | – | – | – | –
Cc1ccc(S(=O)(=O)Nc2ccc(-n3nc(C(F)(F)F)cc3C(F)(F)F)cc2)cc1 [Pyr10, N-(4-(3,5-bis(trifluoromethyl)-1H-pyrazole-1-yl)phenyl)-4-methylbenzenesulfonamide] | – | – | – | – | – | – | 1.25 OM | 18 fold | 30% | eliminated TRPC3 currents | potently blocks DAG-mediated TRPC3 membrane currents | ~50%
